Bioassay records (PubChem)
Efflux pump mplx – blocks antifungal efflux pumps in multiplex yeast assay. S. cerevisiae Candida pump triplex, Nile Red efflux. inhibition, % at 10 µM. actives 0.44% (n = 330,000). AID 485275;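 active = plate passing quality check with inhibition over a set limit, or well fluorescence over plate mean plus 4 SD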;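 also: Nile Red retained in pooled yeast measured as flow cytometry median fluorescence; 0% = buffer negative control and 100% = Enniatin B positive control; higher means more Nile Red kept so more efflux inhibition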
Tb MetRS inh – Trypanosoma brucei MetRS inhibition | inhibition, % at 11.9 µM | purified T. brucei MetRS, ATP depletion, Kinase-Glo luminescence | actives 0.4% (n = 360,000) | AID 624268;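 active = inhibition above a per-plate cutoff of the control wells' mean inhibition plus 3 SD, cut at about 5.5% in these data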;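 also: 0% = DMSO wells median and 100% = median of wells with control inhibitor compound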
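Dosing: 11.9 µM compound single dose, 0.9% DMSO; Assay system: purified T. brucei MetRS enzyme; Measured by: Kinase-Glo luciferase luminescence reporting remaining unconsumed ATP; Schedule: 15 min plus 2 h at 25 °C.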
TAG inh – triacylglycerol accumulation inhibition | H9c2 cells, Nile Red lipid (TAG) fluorescence; cells loaded with 200 µM oleic acid | inhibition, % at 12.5 µM | actives 0.66% (n = 230,000);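 active = pattern-corrected inhibition of lipid staining of at least 50% with the nuclear-stain viability signal not falling by more than 50%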;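 also: 0% = DMSO wells and 100% = triacsin C control wells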
AHR act – activators of human aryl hydrocarbon receptor; P35869; AHR-responsive luciferase reporter cells, luminescence; activation, % at 5 µM; actives 2.5% (n = 320,000); in the data active = activation above about 47%;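 also: 0% = vehicle wells and 100% = reference agonist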
Target sequence (P35869 whole entry, looked up): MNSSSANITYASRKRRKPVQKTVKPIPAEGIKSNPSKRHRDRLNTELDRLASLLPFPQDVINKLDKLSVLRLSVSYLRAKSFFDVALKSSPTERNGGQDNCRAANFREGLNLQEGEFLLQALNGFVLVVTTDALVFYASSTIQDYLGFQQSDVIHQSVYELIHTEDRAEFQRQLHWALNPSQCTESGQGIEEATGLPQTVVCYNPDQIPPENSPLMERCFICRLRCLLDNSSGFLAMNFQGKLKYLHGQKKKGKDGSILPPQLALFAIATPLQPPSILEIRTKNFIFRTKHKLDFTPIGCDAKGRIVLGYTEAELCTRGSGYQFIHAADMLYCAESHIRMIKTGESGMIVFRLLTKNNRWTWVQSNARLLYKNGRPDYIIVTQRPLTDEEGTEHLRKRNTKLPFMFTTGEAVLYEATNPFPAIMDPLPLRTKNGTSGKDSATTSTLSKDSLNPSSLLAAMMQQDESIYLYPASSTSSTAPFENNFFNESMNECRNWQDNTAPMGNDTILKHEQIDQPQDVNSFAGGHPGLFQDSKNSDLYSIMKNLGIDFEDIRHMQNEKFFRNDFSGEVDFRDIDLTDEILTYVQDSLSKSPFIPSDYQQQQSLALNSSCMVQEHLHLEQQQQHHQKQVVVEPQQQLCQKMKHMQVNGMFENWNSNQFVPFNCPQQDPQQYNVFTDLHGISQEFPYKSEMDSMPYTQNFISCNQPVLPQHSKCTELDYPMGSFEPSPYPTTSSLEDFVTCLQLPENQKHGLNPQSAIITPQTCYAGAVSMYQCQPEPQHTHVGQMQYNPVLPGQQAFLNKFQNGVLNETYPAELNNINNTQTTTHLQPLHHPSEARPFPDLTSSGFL
SMARCA2 activ – increases SMARCA2 function in MMTV reporter cells; MG213 cells, MMTV-luciferase reporter, dexamethasone, overnight; activation, % at 9.1 µM; actives 1% (n = 370,000); AID 652017; in the data active = activation above about 7.8%;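 also: 0% = vehicle wells and 100% = reference activator wells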
Yeast cmpd fluor – flagged as fluorescent in efflux inhibitor counter-screen; AID 588517; actives 4% (n = 1,700); shares compounds with Efflux pump mplx; S. cerevisiae AD/pABC3, compound fluorescence, flow cytometry; fluorescence ratio to DMSO, % at 10 µM;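 active = fluorescence ratio to DMSO above its plate's cutoff, the plate mean ratio plus 5 SD, cut at about 210% in these data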;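 also: unstained yeast with no Nile Red so the signal is compound autofluorescence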
CaMdr1 efflux inh – inhibitors of Candida albicans Mdr1 efflux pump; shares compounds with Efflux pump mplx; S. cerevisiae AD/CaMDR1, Nile Red efflux, flow cytometry; inhibition, % at 10 µM; actives 1% (n = 1,700); in the data active = inhibition above about 26%;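 also: 0% = DMSO vehicle and 100% = reference inhibitor; higher means more Nile Red retained so more efflux inhibition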
CaCdr2 efflux inh – blocks the Candida albicans Cdr2 efflux pump in yeast; shares compounds with Efflux pump mplx; S. cerevisiae AD/CaCDR2, Nile Red retention, flow cytometry; Nile Red retention ratio vs DMSO, % at 10 µM; actives 4% (n = 1,700); in the data active = Nile Red retention ratio vs DMSO above about 190%;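 also: higher ratio means more blocking of Cdr2 efflux of the dye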
CaCdr1 efflux inh – inhibitors of Candida albicans Cdr1 efflux pump. shares compounds with Efflux pump mplx. S. cerevisiae AD/CaCDR1, Nile Red efflux, flow cytometry. inhibition, % at 10 µM. actives 1% (n = 1,700). AID 588522;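 active = inhibition above the screen-wide mean plus twice its standard deviation, cut at about 32% in these data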
Starred values were filed as active, the others as inactive; . = not tested or not shown. Compounds with a hit are over-represented: about 4.1% of the library has one in this group of screens.

SMILES | Efflux pump mplx | Tb MetRS inh | TAG inh | AHR act | SMARCA2 activ | Yeast cmpd fluor | CaMdr1 efflux inh | CaCdr2 efflux inh | CaCdr1 efflux inh
Cc1c(C2Nc3ccccc3C2C)[nH]c2ccccc12 (stereo unspecified) | . | . | . | . | 0 | . | . | . | .
CCCCN1C(N)=NC[C@@H]1Cc1ccc(O)cc1 | 0 | 0 | -6 | 1 | 0 | 98 | 0 | 105 | 0
O=C(NCCN1C(=O)S/C(=C\c2ccccc2Cl)C1=O)C1=COCCO1 | 0 | 0 | -13 | -4 | -1 | . | . | . | .
O=c1c(-c2ccccc2)c[nH]n1-c1cccc([N+](=O)[O-])c1 | 1.0* | 0 | 7 | 2 | 1 | 99 | 0 | 104 | 0
Cc1onc(-c2ccccc2)c1C(=O)N/N=C/c1cn(C)c2ccccc12 | 0 | 0 | -17 | 40 | -4 | . | . | . | .
CCOc1ccc2nc(NC(=O)CCn3cccc3)sc2c1 | 1.0* | 0 | 8 | 59* | 0 | 111 | 0 | 96 | 0
CC1(C)CC(=O)C2=C(C1)NC(Nc1nc3ccccc3o1)=NC21CCCCC1 | 0 | -1 | . | -2 | 0 | . | . | . | .
Nn1c(SCC(=O)Nc2ccc(OCc3ccccc3)cc2)nnc1-c1cc(-c2ccc(Cl)cc2)n[nH]1 | . | . | . | . | -6 | . | . | . | .
CCOc1ccc2oc(C(=O)Nc3ccc(C)cn3)c(C)c2c1 | . | 0 | -15 | . | 0 | . | . | . | .
CC1(NC(=O)c2ccc(C#Cc3cccc(F)c3)cn2)COC1 | . | . | . | . | -3 | . | . | . | .
Cc1ccc(N2CN(S(=O)(=O)c3cccc([N+](=O)[O-])c3)c3nc4ccccc4nc32)cc1 | -4 | 0 | 18 | -4 | 5 | . | . | . | .
O=C(CN1CCN(Cc2ccccc2)CC1)N/N=C\c1c2ccccc2cc2ccccc12 | . | . | . | . | -1 | . | . | . | .
C/C(=N\NC(=O)CC1(C)OCCO1)c1cccs1 | 6.5* | -1 | . | 1 | 1 | 100 | 0 | 100 | 0
CC1(C)CC[C@]2(C(=O)O)CC[C@]3(C)C(=CCC4[C@@]5(C)CC[C@H](O)C(C)(C)C5CC[C@]43C)C2C1 (stereo partly specified) | 1.4* | 0 | 22 | 1 | -1 | 81 | 0 | 97 | 0
CCCCn1c(=N)n(CC(O)COc2ccc(C)cc2)c2ccccc21 (stereo unspecified) | 1.2* | 1 | -18 | 0 | -4 | 116 | 0 | 110 | 0
Cc1ccc(-c2cc(-c3nnc(SCC(=O)NC4CCCCC4)n3N)[nH]n2)cc1 | . | . | . | . | -3 | . | . | . | .
CC1(C)C2CCC1(CS(=O)(=O)N1CCOCC1)C(=O)C2 (stereo unspecified) | 1.4* | 0 | . | -6 | -4 | 103 | 0 | 112 | 0
Cc1cccc(NC(=O)CN2C(=O)CCSc3ccccc32)c1C | . | . | . | . | -5 | . | . | . | .
COC(=O)[C@]12C[C@H](CC(=O)N3CCOCC3)C(=O)N(CCC3=CCCCC3)C1=C[C@H](C(C)C)O[C@@H]2C1CC1 | . | . | . | . | -4 | . | . | . | .
C[C@H]1C(c2ccccc2F)O[C@]2(C[C@H](O)c3c(ccc4ccccc34)O2)C[C@@H]1O (stereo partly specified) | . | . | . | . | -3 | . | . | . | .
COC(=O)[C@]12C[C@H](CC(=O)N3CCCCC3)C(=O)N(Cc3ccc4c(c3)OCO4)C1=C[C@H](COCc1ccccc1)O[C@@H]2C | . | . | . | . | -3 | . | . | . | .
Cc1cc(C)c(S(=O)(=O)Nc2ccc(O)c(Sc3ncn[nH]3)c2)cc1C | 0 | 0 | -6 | 1 | 0 | 92 | 0 | 91 | 0
Cc1ccc(-n2nc3c(=O)n(CCCC(=O)NCCN4CCN(C)CC4)nc(C)c3c2C)cc1 | 5.4* | -1 | . | 3 | 3 | 104 | 0 | 98 | 0
